Experimental data published in ChEMBL document CHEMBL1122900, “Effects of alkyl and aryl substitution on the myocardial specificity of radioiodinated phosphonium, arsonium, and ammonium cations” (J Med Chem, 1985).
Blank lines part the entries; values can stand above or below the compound they belong to.

Legend:
Rattus norvegicus [1] = experiment: Evaluated for the distribution of radioactivity in tissues of female Fischer rats liver after 60 minutes intravenous administration; dose/g, range 0.44-0.54; assay type: ADME, organism-based; conditions: in vivo, 1 h
Procedure, shortened: (§1)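 Female Fischer 344 rats (10-12 weeks, 170-200 g), fed ad libitum, got a single iv tail-vein injection under ether anaesthesia of the 125I-labelled cation (2.85-8.38 μCi). The tracer was dissolved in Me2SO, diluted with saline to 1% Me2SO and filtered. At the set times rats were killed by cervical fracture and blood taken by cardiac puncture. Organs were rinsed, blotted, weighed and gamma-counted against injectate standards. Results are %dose/g, mean and range, n=5. Thyroid weight was taken as 7.5 mg/100 g body weight.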

Rattus norvegicus [2] = experiment: Evaluated for the distribution of radioactivity in tissues of female Fischer rats lungs after 5 minutes intravenous administration; dose/g, range 1.41-2.17; assay type: ADME, organism-based, Lung; conditions: in vivo
Rattus norvegicus [3] = experiment: Evaluated for the distribution of radioactivity in tissues of female Fischer rats lungs after 60 minutes intravenous administration; dose/g, range 1.07-1.26; assay type: ADME, organism-based, Lung; conditions: in vivo, 1 h; procedure, shortened: as §1
Rattus norvegicus [4] = experiment: Evaluated for the distribution of radioactivity in tissues of female Fischer rats blood after 30 minutes intravenous administration; dose/g, range 0.10-0.13; assay type: ADME, organism-based; conditions: in vivo, 0.5 h
Rattus norvegicus [5] = experiment: Evaluated for the distribution of radioactivity in tissues of female Fischer rats thyroid after 30 minutes intravenous administration; dose/g, range 26-40; assay type: ADME, organism-based, Thyroid gland; conditions: in vivo, 0.5 h
Rattus norvegicus [6] = experiment: Evaluated for the distribution of radioactivity in tissues of female Fischer rats thyroid after 5 minutes intravenous administration; dose/g, range 26-49; assay type: ADME, organism-based, Thyroid gland; conditions: in vivo
Rattus norvegicus [7] = experiment: Evaluated for the distribution of radioactivity in tissues of female Fischer rats thyroid after 60 minutes intravenous administration; dose/g, range 26-42; assay type: ADME, organism-based, Thyroid gland; conditions: in vivo, 1 h; procedure, shortened: as §1
Rattus norvegicus [8] = experiment: Evaluated for the distribution of radioactivity in tissues of female Fischer rats blood after 5 minutes intravenous administration; dose/g, range 0.27-0.33; assay type: ADME, organism-based; conditions: in vivo
Rattus norvegicus [9] = experiment: Evaluated for the distribution of radioactivity in tissues of female Fischer rats lungs after 30 minutes intravenous administration; dose/g, range 0.91-1.74; assay type: ADME, organism-based, Lung; conditions: in vivo, 0.5 h
Rattus norvegicus [10] = experiment: Evaluated for the distribution of radioactivity in tissues of female Fischer rats blood after 60 minutes intravenous administration; dose/g, range 0.12-0.14; assay type: ADME, organism-based; conditions: in vivo, 1 h
Rattus norvegicus [11] = experiment: Evaluated for the distribution of radioactivity in tissues of female Fischer rats heart after 60 minutes intravenous administration; dose/g, range 3.51-5.44; assay type: ADME, organism-based; conditions: in vivo, 1 h
Rattus norvegicus [12] = experiment: Evaluated for the distribution of radioactivity in tissues of female Fischer rats kidneys after 30 minutes intravenous administration; dose/g, range 8.28-10.72; assay type: ADME, organism-based, Kidney; conditions: in vivo, 0.5 h
Rattus norvegicus [13] = experiment: Evaluated for the distribution of radioactivity in tissues of female Fischer rats kidneys after 5 minutes intravenous administration; dose/g, range 1.04-2.56; assay type: ADME, organism-based, Kidney; conditions: in vivo
Rattus norvegicus [14] = experiment: Evaluated for the distribution of radioactivity in tissues of female Fischer rats heart after 30 minutes intravenous administration; dose/g, range 3.17-4.70; assay type: ADME, organism-based; conditions: in vivo, 0.5 h
Rattus norvegicus [15] = experiment: Evaluated for the distribution of radioactivity in tissues of female Fischer rats heart after 5 minutes intravenous administration; dose/g, range 3.80-5.74; assay type: ADME, organism-based; conditions: in vivo
Rattus norvegicus [16] = experiment: Evaluated for the distribution of radioactivity in tissues of female Fischer rats liver after 30 minutes intravenous administration; dose/g, range 0.55-0.71; assay type: ADME, organism-based; conditions: in vivo, 0.5 h
Rattus norvegicus [17] = experiment: Evaluated for the distribution of radioactivity in tissues of female Fischer rats liver after 5 minutes intravenous administration; dose/g, range 1.04-2.56; assay type: ADME, organism-based; conditions: in vivo
Rattus norvegicus [18] = experiment: Evaluated for the distribution of radioactivity in tissues of female Fischer rats kidneys after 60 minutes intravenous administration; dose/g, range 5.67-8.41; assay type: ADME, organism-based, Kidney; conditions: in vivo, 1 h
Rattus norvegicus [19] = experiment: Evaluated for the distribution of radioactivity in tissues of female Fischer rats liver after 60 minutes intravenous administration; dose/g, range 0.24-0.30; assay type: ADME, organism-based; conditions: in vivo, 1 h
Rattus norvegicus [20] = experiment: Evaluated for the distribution of radioactivity in tissues of female Fischer rats kidneys after 5 minutes intravenous administration; dose/g, range 10.7-16.9; assay type: ADME, organism-based, Kidney; conditions: in vivo
Rattus norvegicus [21] = experiment: Evaluated for the distribution of radioactivity in tissues of female Fischer rats kidneys after 60 minutes intravenous administration; dose/g, range 4.59-8.81; assay type: ADME, organism-based, Kidney; conditions: in vivo, 1 h
Rattus norvegicus [22] = experiment: Evaluated for the distribution of radioactivity in tissues of female Fischer rats blood after 60 minutes intravenous administration; dose/g, range 0.15-0.23; assay type: ADME, organism-based; conditions: in vivo, 1 h
Rattus norvegicus [23] = experiment: Evaluated for the distribution of radioactivity in tissues of female Fischer rats lungs after 5 minutes intravenous administration; dose/g, range 0.95-1.49; assay type: ADME, organism-based, Lung; conditions: in vivo
Rattus norvegicus [24] = experiment: Evaluated for the distribution of radioactivity in tissues of female Fischer rats lungs after 60 minutes intravenous administration; dose/g, range 0.83-2.11; assay type: ADME, organism-based, Lung; conditions: in vivo, 1 h
Rattus norvegicus [25] = experiment: Evaluated for the distribution of radioactivity in tissues of female Fischer rats blood after 30 minutes intravenous administration; dose/g, range 0.22-0.32; assay type: ADME, organism-based; conditions: in vivo, 0.5 h
Rattus norvegicus [26] = experiment: Evaluated for the distribution of radioactivity in tissues of female Fischer rats blood after 5 minutes intravenous administration; dose/g, range 0.25-0.34; assay type: ADME, organism-based; conditions: in vivo
Rattus norvegicus [27] = experiment: Evaluated for the distribution of radioactivity in tissues of female Fischer rats thyroid after 30 minutes intravenous administration; dose/g, range 32-42; assay type: ADME, organism-based, Thyroid gland; conditions: in vivo, 0.5 h
Rattus norvegicus [28] = experiment: Evaluated for the distribution of radioactivity in tissues of female Fischer rats thyroid after 5 minutes intravenous administration; dose/g, range 22-25; assay type: ADME, organism-based, Thyroid gland; conditions: in vivo
Rattus norvegicus [29] = experiment: Evaluated for the distribution of radioactivity in tissues of female Fischer rats thyroid after 60 minutes intravenous administration; dose/g, range 30-53; assay type: ADME, organism-based, Thyroid gland; conditions: in vivo, 1 h
Rattus norvegicus [30] = experiment: Evaluated for the distribution of radioactivity in tissues of female Fischer rats lungs after 30 minutes intravenous administration; dose/g, range 0.99-1.23; assay type: ADME, organism-based, Lung; conditions: in vivo, 0.5 h
Rattus norvegicus [31] = experiment: Evaluated for the distribution of radioactivity in tissues of female Fischer rats heart after 60 minutes intravenous administration; dose/g, range 3-3.70; assay type: ADME, organism-based; conditions: in vivo, 1 h
Rattus norvegicus [32] = experiment: Evaluated for the distribution of radioactivity in tissues of female Fischer rats kidneys after 30 minutes intravenous administration; dose/g, range 10.5-14.4; assay type: ADME, organism-based, Kidney; conditions: in vivo, 0.5 h
Rattus norvegicus [33] = experiment: Evaluated for the distribution of radioactivity in tissues of female Fischer rats heart after 30 minutes intravenous administration; dose/g, range 2.67-4.31; assay type: ADME, organism-based; conditions: in vivo, 0.5 h
Rattus norvegicus [34] = experiment: Evaluated for the distribution of radioactivity in tissues of female Fischer rats heart after 5 minutes intravenous administration; dose/g, range 2.78-3.62; assay type: ADME, organism-based; conditions: in vivo
Rattus norvegicus [35] = experiment: Evaluated for the distribution of radioactivity in tissues of female Fischer rats liver after 30 minutes intravenous administration; dose/g, range 0.57-0.72; assay type: ADME, organism-based; conditions: in vivo, 0.5 h
Rattus norvegicus [36] = experiment: Evaluated for the distribution of radioactivity in tissues of female Fischer rats liver after 5 minutes intravenous administration; dose/g, range 1.26-2.45; assay type: ADME, organism-based; conditions: in vivo

Distribution (Rattus norvegicus [1]): 0.49%
Distribution (Rattus norvegicus [2]): 1.72%
Distribution (Rattus norvegicus [3]): 1.18%
Distribution (Rattus norvegicus [4]): 0.12%
Distribution (Rattus norvegicus [5]): 31%
Distribution (Rattus norvegicus [6]): 37%
Distribution (Rattus norvegicus [7]): 33%
Distribution (Rattus norvegicus [8]): 0.29%
Distribution (Rattus norvegicus [9]): 1.28%
Distribution (Rattus norvegicus [10]): 0.14%
Distribution (Rattus norvegicus [11]): 4.19%
Distribution (Rattus norvegicus [12]): 9.36%
Distribution (Rattus norvegicus [13]): 1.48%
Distribution (Rattus norvegicus [14]): 3.99%
Distribution (Rattus norvegicus [15]): 4.4%
Distribution (Rattus norvegicus [16]): 0.62%
Distribution (Rattus norvegicus [17]): 1.48%
Distribution (Rattus norvegicus [18]): 6.8%
SMILES: I/C=C/CCC[P+](c1ccccc1)(c1ccccc1)c1ccccc1.[I-]

SMILES: I/C=C/CCC[As+](c1ccccc1)(c1ccccc1)c1ccccc1.[I-]
Distribution (Rattus norvegicus [19]): 0.27%
Distribution (Rattus norvegicus [20]): 13.14%
Distribution (Rattus norvegicus [21]): 6.92%
Distribution (Rattus norvegicus [22]): 0.19%
Distribution (Rattus norvegicus [23]): 1.24%
Distribution (Rattus norvegicus [24]): 1.31%
Distribution (Rattus norvegicus [25]): 0.26%
Distribution (Rattus norvegicus [26]): 0.31%
Distribution (Rattus norvegicus [27]): 37%
Distribution (Rattus norvegicus [28]): 23%
Distribution (Rattus norvegicus [29]): 43%
Distribution (Rattus norvegicus [30]): 1.09%
Distribution (Rattus norvegicus [31]): 3.37%
Distribution (Rattus norvegicus [32]): 12.01%
Distribution (Rattus norvegicus [33]): 3.17%
Distribution (Rattus norvegicus [34]): 3.22%
Distribution (Rattus norvegicus [35]): 0.64%
Distribution (Rattus norvegicus [36]): 1.78%
